In ChEMBL document CHEMBL1154934, “Identification of piperazine-bisamide GHSR antagonists for the treatment of obesity” (Bioorg Med Chem Lett, 2010):
Each block holds one molecule with its values, some of them ahead of it.

Experiments:
[1] = target: T1, Growth hormone secretagogue receptor type 1 (Homo sapiens, UniProt Q92847); test: Antagonist activity at human GHSR expressed in CHOK1 cells assessed as inhibition of ghrelin-induced intracellular calcium flux by aequorin flash luminescence assay; format: functional, cell-based, CHO-K1
T1 sequence (Q92847 whole entry): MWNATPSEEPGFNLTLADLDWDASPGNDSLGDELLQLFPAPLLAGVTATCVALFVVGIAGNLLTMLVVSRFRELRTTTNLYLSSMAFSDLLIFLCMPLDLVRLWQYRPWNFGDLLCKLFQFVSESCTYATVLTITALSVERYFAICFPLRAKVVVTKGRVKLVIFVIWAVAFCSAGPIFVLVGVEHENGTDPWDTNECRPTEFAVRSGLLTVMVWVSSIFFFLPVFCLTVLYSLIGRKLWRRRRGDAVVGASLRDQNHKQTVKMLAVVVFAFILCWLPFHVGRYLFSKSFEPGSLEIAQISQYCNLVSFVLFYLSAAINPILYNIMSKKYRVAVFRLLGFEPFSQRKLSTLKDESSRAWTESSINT
Procedure, shortened: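 Aequorin flash luminescence in CHO-K1 cells stably co-expressing human ghrelin receptor and aequorin. […] IC50 values are means of three determinations.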

[2] = target: Growth hormone secretagogue receptor type 1 (Rattus norvegicus) (UniProt O08725); test: Agonist activity at rat GHSR expressed in CHO cells assessed as increase in ghrelin-induced [3H]IP accumulation at 10 uM after 1 hr by scintillation counting relative to ghrelin; format: functional, cell-based
Procedure, shortened: (§1)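 CHO cells stably expressing human or rat GHSR labelled 12 h with 3H-inositol (1 µCi/mL in DMEM), then exposed to ghrelin or compound at 37 °C for 1.0 h. Lysis with 20 mM formic acid, 4 °C, 4 h. Extract taken onto SPA beads, 12 h in the dark, then radioactivity counted. IP accumulation expressed as % of maximal ghrelin response at 10, 1.0 and 0.1 µM.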

[3] = target: 5-hydroxytryptamine receptor 2A (Homo sapiens, UniProt P28223); test: Inhibition of 5HT2A (receptor)
5-hydroxytryptamine receptor 2A, sequence (P28223 whole entry): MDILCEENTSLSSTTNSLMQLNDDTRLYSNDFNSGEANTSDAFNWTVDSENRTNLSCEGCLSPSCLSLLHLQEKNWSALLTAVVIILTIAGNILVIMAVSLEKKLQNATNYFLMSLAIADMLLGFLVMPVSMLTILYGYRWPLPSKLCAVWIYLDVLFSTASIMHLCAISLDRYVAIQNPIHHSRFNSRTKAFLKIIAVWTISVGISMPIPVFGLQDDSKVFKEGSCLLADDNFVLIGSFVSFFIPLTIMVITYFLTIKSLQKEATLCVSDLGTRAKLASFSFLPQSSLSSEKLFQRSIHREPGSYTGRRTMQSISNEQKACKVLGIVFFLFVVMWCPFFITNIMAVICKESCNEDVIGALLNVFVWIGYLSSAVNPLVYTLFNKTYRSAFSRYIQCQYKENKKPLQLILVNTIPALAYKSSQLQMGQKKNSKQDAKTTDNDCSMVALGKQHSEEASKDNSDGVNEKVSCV

[4] = target: T2, 5-hydroxytryptamine receptor 2C (Homo sapiens, UniProt P28335); test: Inhibition of 5HT2C (receptor)
T2 sequence (P28335 whole entry): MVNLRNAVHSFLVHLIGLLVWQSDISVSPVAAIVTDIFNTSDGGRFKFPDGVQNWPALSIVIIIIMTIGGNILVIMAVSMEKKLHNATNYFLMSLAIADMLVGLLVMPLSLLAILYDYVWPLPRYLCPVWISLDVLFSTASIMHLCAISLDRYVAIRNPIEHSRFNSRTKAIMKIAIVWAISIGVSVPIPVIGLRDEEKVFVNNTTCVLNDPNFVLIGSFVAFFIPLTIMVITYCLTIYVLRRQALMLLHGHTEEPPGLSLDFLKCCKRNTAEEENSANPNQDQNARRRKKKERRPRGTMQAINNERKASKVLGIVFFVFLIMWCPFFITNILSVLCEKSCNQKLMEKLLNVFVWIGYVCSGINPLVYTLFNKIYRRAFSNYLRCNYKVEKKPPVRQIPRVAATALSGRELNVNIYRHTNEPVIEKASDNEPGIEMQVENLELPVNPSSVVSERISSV

[5] = target: Sodium-dependent serotonin transporter (Homo sapiens, UniProt P31645); test: Inhibition of SERT
Sodium-dependent serotonin transporter, sequence (P31645 whole entry): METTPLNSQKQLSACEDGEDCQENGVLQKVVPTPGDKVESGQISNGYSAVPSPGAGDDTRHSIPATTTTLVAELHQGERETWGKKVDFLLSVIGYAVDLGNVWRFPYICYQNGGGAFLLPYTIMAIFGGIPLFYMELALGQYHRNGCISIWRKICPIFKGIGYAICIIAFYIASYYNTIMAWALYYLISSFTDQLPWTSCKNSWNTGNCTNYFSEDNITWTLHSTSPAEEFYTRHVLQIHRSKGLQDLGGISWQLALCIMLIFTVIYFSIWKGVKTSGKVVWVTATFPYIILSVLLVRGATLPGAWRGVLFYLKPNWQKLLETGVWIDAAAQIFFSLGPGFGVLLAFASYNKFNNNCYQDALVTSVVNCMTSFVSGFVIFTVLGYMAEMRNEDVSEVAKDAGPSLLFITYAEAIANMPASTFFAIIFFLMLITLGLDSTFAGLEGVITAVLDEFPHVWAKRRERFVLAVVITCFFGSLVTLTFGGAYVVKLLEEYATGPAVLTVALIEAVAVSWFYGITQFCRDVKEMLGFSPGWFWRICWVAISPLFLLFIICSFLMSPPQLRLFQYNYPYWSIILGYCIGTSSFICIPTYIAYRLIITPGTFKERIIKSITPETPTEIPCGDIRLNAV

[6] = target: T3, Alpha-2A adrenergic receptor (Homo sapiens, UniProt P08913); test: Inhibition of alpha2A adrenergic receptor
T3 sequence (P08913 whole entry): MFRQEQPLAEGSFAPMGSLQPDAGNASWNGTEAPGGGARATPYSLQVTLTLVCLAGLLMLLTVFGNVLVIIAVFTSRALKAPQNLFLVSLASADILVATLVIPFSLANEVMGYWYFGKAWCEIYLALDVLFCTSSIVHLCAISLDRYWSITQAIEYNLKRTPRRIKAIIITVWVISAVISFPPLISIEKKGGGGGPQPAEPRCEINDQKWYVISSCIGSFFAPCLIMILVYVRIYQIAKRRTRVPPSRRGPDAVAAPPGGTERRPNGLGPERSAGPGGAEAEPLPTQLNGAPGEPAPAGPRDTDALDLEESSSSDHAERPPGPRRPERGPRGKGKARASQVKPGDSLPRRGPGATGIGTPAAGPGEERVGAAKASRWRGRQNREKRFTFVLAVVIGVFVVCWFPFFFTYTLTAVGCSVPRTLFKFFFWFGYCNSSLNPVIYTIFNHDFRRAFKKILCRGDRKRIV

D(2) dopamine receptor = D(2) dopamine receptor (Homo sapiens, UniProt P14416); test: Inhibition of dopamine D2 receptor
D(2) dopamine receptor, sequence (P14416 whole entry): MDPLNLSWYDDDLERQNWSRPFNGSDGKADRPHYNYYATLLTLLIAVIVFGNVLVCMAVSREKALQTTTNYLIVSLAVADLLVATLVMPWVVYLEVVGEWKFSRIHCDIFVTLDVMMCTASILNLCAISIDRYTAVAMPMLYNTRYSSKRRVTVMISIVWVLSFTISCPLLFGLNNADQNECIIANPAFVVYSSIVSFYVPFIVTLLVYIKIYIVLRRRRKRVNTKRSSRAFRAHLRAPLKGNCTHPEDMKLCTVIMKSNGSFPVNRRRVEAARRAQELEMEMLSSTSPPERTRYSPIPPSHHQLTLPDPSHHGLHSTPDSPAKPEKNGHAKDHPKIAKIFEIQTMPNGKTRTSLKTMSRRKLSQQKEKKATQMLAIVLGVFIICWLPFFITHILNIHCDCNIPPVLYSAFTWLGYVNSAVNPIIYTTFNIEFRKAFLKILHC

D(3) dopamine receptor = D(3) dopamine receptor (Homo sapiens, UniProt P35462); test: Inhibition of dopamine D3 receptor
D(3) dopamine receptor, sequence (P35462 whole entry): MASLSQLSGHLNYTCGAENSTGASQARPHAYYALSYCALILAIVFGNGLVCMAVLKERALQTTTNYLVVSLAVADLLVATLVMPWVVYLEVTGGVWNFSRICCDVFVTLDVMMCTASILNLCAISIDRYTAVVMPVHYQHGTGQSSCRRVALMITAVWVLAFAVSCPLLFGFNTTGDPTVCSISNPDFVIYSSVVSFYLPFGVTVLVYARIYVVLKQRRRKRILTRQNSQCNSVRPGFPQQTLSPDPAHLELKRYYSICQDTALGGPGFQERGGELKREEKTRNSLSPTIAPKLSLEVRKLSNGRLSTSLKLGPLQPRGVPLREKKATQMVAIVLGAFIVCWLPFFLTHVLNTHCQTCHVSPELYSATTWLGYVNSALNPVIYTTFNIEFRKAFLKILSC

[7] = target: Sodium-dependent dopamine transporter (Homo sapiens, UniProt Q01959); test: Inhibition of DAT
Sodium-dependent dopamine transporter, sequence (Q01959 whole entry): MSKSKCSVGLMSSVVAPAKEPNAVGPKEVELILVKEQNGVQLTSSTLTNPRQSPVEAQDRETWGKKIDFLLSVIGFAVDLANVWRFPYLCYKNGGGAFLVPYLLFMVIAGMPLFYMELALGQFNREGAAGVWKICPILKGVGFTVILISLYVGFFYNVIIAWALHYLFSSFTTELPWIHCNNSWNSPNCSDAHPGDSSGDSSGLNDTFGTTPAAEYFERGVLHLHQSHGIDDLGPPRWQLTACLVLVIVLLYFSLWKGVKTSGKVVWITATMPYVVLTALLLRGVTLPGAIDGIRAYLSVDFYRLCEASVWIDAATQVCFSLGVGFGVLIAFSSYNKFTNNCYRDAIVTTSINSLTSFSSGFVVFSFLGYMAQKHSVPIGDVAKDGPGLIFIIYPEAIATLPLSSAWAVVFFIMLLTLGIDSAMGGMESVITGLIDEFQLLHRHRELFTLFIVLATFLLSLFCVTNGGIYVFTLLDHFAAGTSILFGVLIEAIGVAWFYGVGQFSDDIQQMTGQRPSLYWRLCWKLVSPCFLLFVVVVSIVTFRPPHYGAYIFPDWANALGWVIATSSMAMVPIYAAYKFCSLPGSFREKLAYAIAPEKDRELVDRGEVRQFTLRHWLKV

Mu-type opioid receptor = Mu-type opioid receptor (Homo sapiens, UniProt P35372); test: Inhibition of mu opioid receptor
Mu-type opioid receptor, sequence (P35372 whole entry): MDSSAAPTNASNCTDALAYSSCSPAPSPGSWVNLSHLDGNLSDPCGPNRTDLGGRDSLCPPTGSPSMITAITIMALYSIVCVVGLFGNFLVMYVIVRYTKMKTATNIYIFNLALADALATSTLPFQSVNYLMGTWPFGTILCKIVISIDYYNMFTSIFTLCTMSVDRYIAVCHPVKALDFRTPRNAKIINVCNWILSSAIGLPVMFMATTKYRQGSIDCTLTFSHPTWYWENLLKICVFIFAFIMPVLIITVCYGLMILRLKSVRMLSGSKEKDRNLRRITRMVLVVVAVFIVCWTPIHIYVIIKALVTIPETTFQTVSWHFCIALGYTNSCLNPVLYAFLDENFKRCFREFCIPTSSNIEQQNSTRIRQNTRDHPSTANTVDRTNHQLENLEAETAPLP

[8] = target: Kappa-type opioid receptor (Homo sapiens, UniProt P41145); test: Inhibition of kappa opioid receptor
[9] = target: Muscarinic acetylcholine receptor M3 (Homo sapiens, UniProt P20309); test: Inhibition of muscarinic M3 receptor
Muscarinic acetylcholine receptor M3, sequence (P20309 whole entry): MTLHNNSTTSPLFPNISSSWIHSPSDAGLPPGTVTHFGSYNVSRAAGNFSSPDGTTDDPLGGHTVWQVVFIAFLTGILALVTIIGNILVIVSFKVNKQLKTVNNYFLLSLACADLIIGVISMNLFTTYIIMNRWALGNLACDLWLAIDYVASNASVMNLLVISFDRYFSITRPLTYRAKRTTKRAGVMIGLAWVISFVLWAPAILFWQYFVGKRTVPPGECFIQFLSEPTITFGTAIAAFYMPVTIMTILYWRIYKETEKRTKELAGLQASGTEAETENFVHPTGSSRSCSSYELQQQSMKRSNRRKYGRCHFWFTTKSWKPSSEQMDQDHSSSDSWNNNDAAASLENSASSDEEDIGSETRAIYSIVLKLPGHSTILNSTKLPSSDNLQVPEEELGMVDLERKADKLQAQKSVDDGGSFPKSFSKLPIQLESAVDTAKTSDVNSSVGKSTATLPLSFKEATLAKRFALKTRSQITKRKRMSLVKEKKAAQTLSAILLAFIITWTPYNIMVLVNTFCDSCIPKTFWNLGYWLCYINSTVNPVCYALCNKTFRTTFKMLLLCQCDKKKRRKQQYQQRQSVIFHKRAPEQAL

[10] = target: Sodium-dependent noradrenaline transporter (Homo sapiens, UniProt P23975); test: Inhibition of NET
Sodium-dependent noradrenaline transporter, sequence (P23975 whole entry): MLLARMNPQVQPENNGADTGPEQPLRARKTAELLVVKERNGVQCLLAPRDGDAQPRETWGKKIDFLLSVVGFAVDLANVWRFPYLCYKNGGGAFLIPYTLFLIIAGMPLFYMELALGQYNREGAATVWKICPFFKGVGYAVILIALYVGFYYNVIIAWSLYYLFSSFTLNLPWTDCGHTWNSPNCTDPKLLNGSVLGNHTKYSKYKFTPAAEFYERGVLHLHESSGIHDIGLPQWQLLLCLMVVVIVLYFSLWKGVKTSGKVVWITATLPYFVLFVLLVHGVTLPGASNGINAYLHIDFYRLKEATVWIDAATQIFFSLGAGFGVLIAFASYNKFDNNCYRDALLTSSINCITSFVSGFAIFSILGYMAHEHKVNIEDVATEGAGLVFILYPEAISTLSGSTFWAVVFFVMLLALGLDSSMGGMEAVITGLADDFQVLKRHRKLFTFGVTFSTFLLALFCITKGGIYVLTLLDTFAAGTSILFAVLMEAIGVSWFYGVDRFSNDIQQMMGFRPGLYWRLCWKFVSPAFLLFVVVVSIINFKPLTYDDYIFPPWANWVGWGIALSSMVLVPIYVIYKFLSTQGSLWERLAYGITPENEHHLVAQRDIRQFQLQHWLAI

Histamine H2 receptor = Histamine H2 receptor (Homo sapiens, UniProt P25021); test: Inhibition of histamine H2 receptor
Histamine H2 receptor, sequence (P25021 whole entry): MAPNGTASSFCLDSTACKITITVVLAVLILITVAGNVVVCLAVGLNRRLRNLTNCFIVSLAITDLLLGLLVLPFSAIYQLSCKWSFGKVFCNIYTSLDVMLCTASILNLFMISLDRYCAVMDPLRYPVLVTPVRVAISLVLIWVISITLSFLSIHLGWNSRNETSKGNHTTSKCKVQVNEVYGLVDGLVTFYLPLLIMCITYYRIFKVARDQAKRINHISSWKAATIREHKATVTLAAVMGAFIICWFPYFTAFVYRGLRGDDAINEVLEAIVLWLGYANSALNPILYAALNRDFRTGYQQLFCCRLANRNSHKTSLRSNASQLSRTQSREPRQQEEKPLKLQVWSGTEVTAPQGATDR

[11] = target: T1, Growth hormone secretagogue receptor type 1; test: Agonist activity at human GHSR expressed in CHO cells assessed as increase in ghrelin-induced [3H]IP accumulation at 10 uM after 1 hr by scintillation counting relative to ghrelin; format: functional, cell-based; procedure, shortened: as §1

- IC50 [1]: 0.0372 µM
- Activity [2]: 18%
Compound: C[C@H]1CN(C(=O)c2ccc(-c3ccccc3Cl)cn2)CCN1C(=O)c1ccc2cc[nH]c2c1

- IC50 [1]: 0.0127 µM
- Activity [2]: -2%
Compound: C[C@H]1CN(C(=O)c2ccc(-c3ccncc3)cc2)CCN1C(=O)c1ccc2cc[nH]c2c1

- IC50 [1]: 0.065 µM
- Activity [2]: 5%
Compound: C[C@H]1CN(C(=O)c2ccc(-c3cncs3)cc2)CCN1C(=O)c1ccc2cc[nH]c2c1

- IC50 [1]: 0.0177 µM
- Activity [2]: 43%
Compound: C[C@H]1CN(C(=O)c2ccc(-c3ccccc3)cc2F)CCN1C(=O)c1ccc2cc[nH]c2c1

- IC50 [1]: 0.013 µM
- Activity [2]: 14%
Compound: C[C@H]1CN(C(=O)c2ccc(-c3ccccc3Cl)nc2)CCN1C(=O)c1ccc2cc[nH]c2c1

- Ki [3]: > 10 µM
- Ki [4]: > 10 µM
- Ki [5]: > 10 µM
- Ki [6]: > 10 µM
- Ki (D(2) dopamine receptor): > 10 µM
- Ki (D(3) dopamine receptor): > 10 µM
- Ki [7]: > 10 µM
- Ki (Mu-type opioid receptor): > 10 µM
- Ki [8]: > 10 µM
- Ki [9]: > 10 µM
- Ki [10]: > 10 µM
- Ki (Histamine H2 receptor): > 10 µM
- IC50 [1]: 0.006 µM
- Activity [11]: 29%
- Activity [2]: 26%
Compound: C[C@H]1CN(C(=O)c2ccc(-c3ccccc3)cc2)CCN1C(=O)c1ccc2cc[nH]c2c1

- IC50 [1]: 0.339 µM
Compound: C[C@H]1CN(C(=O)c2ccc(N3CCOCC3)cc2)CCN1C(=O)c1ccc2cc[nH]c2c1

- IC50 [1]: 0.009 µM
- Activity [2]: 16%
Compound: Cc1ccccc1-c1ccc(C(=O)N2CCN(C(=O)c3ccc4cc[nH]c4c3)[C@@H](C)C2)cc1F

- IC50 [1]: 0.068 µM
Compound: COc1cccc(-c2ccc(C(=O)N3CCN(C(=O)c4ccc5cc[nH]c5c4)C[C@H]3C)cc2)c1

- Ki [3]: > 10 µM
- Ki [4]: > 10 µM
- Ki [5]: > 10 µM
- Ki [6]: > 10 µM
- Ki (D(2) dopamine receptor): > 10 µM
- Ki (D(3) dopamine receptor): > 10 µM
- Ki [7]: > 10 µM
- Ki (Mu-type opioid receptor): > 10 µM
- Ki [8]: > 10 µM
- Ki [9]: > 10 µM
- Ki [10]: > 10 µM
- Ki (Histamine H2 receptor): > 10 µM
- IC50 [1]: 0.077 µM
Compound: C[C@H]1CN(C(=O)c2ccc(-c3cccc(C(F)(F)F)c3)cc2)CCN1C(=O)c1ccc2cc[nH]c2c1

- IC50 [1]: 0.0422 µM
- Activity [2]: 12%
Compound: C[C@H]1CN(C(=O)c2ccc(-c3ccccn3)cc2)CCN1C(=O)c1ccc2cc[nH]c2c1

- Ki [3]: > 10 µM
- Ki [4]: > 10 µM
- Ki [5]: > 10 µM
- Ki [6]: > 10 µM
- Ki (D(2) dopamine receptor): > 10 µM
- Ki (D(3) dopamine receptor): > 10 µM
- Ki [7]: > 10 µM
- Ki (Mu-type opioid receptor): > 10 µM
- Ki [8]: > 10 µM
- Ki [9]: > 10 µM
- Ki [10]: > 10 µM
- Ki (Histamine H2 receptor): > 10 µM
- IC50 [1]: 0.136 µM
Compound: C[C@H]1CN(C(=O)c2ccc(-c3ccc(OC(F)(F)F)cc3)cc2)CCN1C(=O)c1ccc2cc[nH]c2c1

- Ki [3]: > 10 µM
- Ki [4]: > 10 µM
- Ki [5]: > 10 µM
- Ki [6]: > 10 µM
- Ki (D(2) dopamine receptor): > 10 µM
- Ki (D(3) dopamine receptor): > 10 µM
- Ki [7]: > 10 µM
- Ki (Mu-type opioid receptor): > 10 µM
- Ki [8]: > 10 µM
- Ki [9]: > 10 µM
- Ki [10]: > 10 µM
- Ki (Histamine H2 receptor): > 10 µM
- IC50 [1]: 0.026 µM
Compound: COc1ccccc1-c1ccc(C(=O)N2CCN(C(=O)c3ccc4cc[nH]c4c3)[C@@H](C)C2)cc1

- IC50 [1]: 0.245 µM
- Activity [2]: 5%
Compound: Cc1noc(C)c1-c1ccc(C(=O)N2CCN(C(=O)c3ccc4cc[nH]c4c3)[C@@H](C)C2)cc1
